Laboratory results from ChEMBL document CHEMBL3526132, “In vitro metabolism of BIIB021, an inhibitor of heat shock protein 90, in liver microsomes and hepatocytes of rats, dogs, and humans and recombinant human cytochrome P450 isoforms” (Drug Metab Dispos, 2012).

Columns and labels:
Liver microsome [1] = assay: Drug level in human liver microsomes treated with [14C]BIIB021 at 10 uM after 90 mins by LC-RAM-MS analysis in presence of anti-CYP2B6 monoclonal antibody; type: ADME; settings: 1.5 h
Liver microsome [2] = assay: Drug level in human liver microsomes treated with [14C]BIIB021 at 10 uM […] by LC-RAM-MS analysis in presence of anti-CYP2E1 monoclonal antibody; type: ADME; settings: 1.5 h
Liver microsome [3] = assay: Drug level in human liver microsomes treated with [14C]BIIB021 at 10 uM after 90 mins by LC-RAM-MS analysis in presence of anti-CYP2D6 monoclonal antibody; type: ADME; settings: 1.5 h
Liver microsome [4] = assay: Drug level in human liver microsomes treated with [14C]BIIB021 at 10 uM after 90 mins by LC-RAM-MS analysis in presence of anti-CYP2A6 monoclonal antibody; type: ADME; settings: 1.5 h
Liver microsome [5] = assay: Drug level in human liver microsomes treated with [14C]BIIB021 at 10 uM […] by LC-RAM-MS analysis in presence of anti-CYP1A2 monoclonal antibody; type: ADME; settings: 1.5 h
Liver microsome [6] = assay: Drug level in human liver microsomes treated with [14C]BIIB021 at 10 uM […] by LC-RAM-MS analysis in presence of anti-CYP2C19 monoclonal antibody; type: ADME; settings: 1.5 h
Liver microsome [7] = assay: Drug level in human liver microsomes treated with [14C]BIIB021 at 10 uM after 90 mins by LC-RAM-MS analysis in presence of anti-CYP3A4 monoclonal antibody; type: ADME; settings: 1.5 h
Liver microsome [8] = assay: Drug metabolism in human liver microsomes assessed as CF3785 metabolite formation at 10 uM […] by LC-RAM-MS analysis in presence of anti-CYP1A2 monoclonal antibody; type: ADME
Summary of the method: (§1)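 All components except substrate and NADPH were preincubated 15 min on ice, then 5 min at 37°C. Substrate and NADPH were added and incubated 60 min at 37°C. Incubations without antibody served as positive controls.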

[9] = Drug metabolism in human liver cytosol assessed as CF2483 metabolite formation at 10 uM after 30 mins by LC-RAM-MS analysis; type: ADME, tissue-based; settings: 0.5 h
Summary of the method: (§2)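 Human liver cytosol (1 mg/mL protein) incubated with 10 µM [14C]BIIB021 (0.5 µCi/mL) in 100 mM phosphate buffer, pH 7.4, for 30 min. Reaction quenched with ice-cold acetonitrile, then centrifuged 10 min at 4°C, and supernatant analysed by LC-MS. Where used, inhibitors (isovanillin 100 µM, menadione 100 µM, allopurinol 100 µM, raloxifene 50 µM) were preincubated in cytosol 10 min at 37°C before substrate addition.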

Liver microsome [10] = assay: Drug metabolism in human liver microsomes assessed as CF2246 metabolite formation at 10 uM after […] by LC-RAM-MS analysis in presence of anti-CYP2A6 monoclonal antibody; type: ADME; summary of the method: as §1
Liver microsome [11] = assay: Drug metabolism in human liver microsomes assessed as CF2246 metabolite formation at 10 uM […] by LC-RAM-MS analysis in presence of anti-CYP2C19 monoclonal antibody; type: ADME; summary of the method: as §1
[12] = Drug metabolism in human liver cytosol assessed as CF2483 metabolite formation at 10 uM after 30 mins by LC-RAM-MS analysis in presence of aldehyde oxidase inhibitor isovanillin; type: ADME; settings: 0.5 h; summary of the method: as §2
Liver microsome [13] = assay: Drug metabolism in human liver microsomes assessed as CF2246 metabolite formation at 10 uM after […] by LC-RAM-MS analysis in presence of anti-CYP2E1 monoclonal antibody; type: ADME; summary of the method: as §1
Liver microsome [14] = assay: Drug metabolism in human liver microsomes assessed as CF3785 metabolite formation at 10 uM […] by LC-RAM-MS analysis in presence of anti-CYP2A6 monoclonal antibody; type: ADME; summary of the method: as §1
[15] = Drug metabolism in human liver cytosol assessed as CF2483 metabolite formation at 10 uM after 30 mins by LC-RAM-MS analysis in presence of xanthine oxidase inhibitor allopurinol; type: ADME; settings: 0.5 h; summary of the method: as §2
Liver microsome [16] = assay: Drug metabolism in human liver microsomes assessed as CF3785 metabolite formation at 10 uM […] by LC-RAM-MS analysis in presence of anti-CYP2E1 monoclonal antibody; type: ADME; summary of the method: as §1
Liver microsome [17] = assay: Drug metabolism in human liver microsomes assessed as CF3785 metabolite formation at 10 uM […] by LC-RAM-MS analysis in presence of anti-CYP2B6 monoclonal antibody; type: ADME; summary of the method: as §1
Liver microsome [18] = assay: Drug metabolism in human liver microsomes assessed as CF2246 metabolite formation at 10 uM after […] by LC-RAM-MS analysis in presence of anti-CYP3A4 monoclonal antibody; type: ADME; summary of the method: as §1
Liver microsome [19] = assay: Drug metabolism in human liver microsomes assessed as CF2246 metabolite formation at 10 uM […] by LC-RAM-MS analysis in presence of anti-CYP1A2 monoclonal antibody; type: ADME; summary of the method: as §1
Liver microsome [20] = assay: Drug metabolism in human liver microsomes assessed as CF2246 metabolite formation at 10 uM after […] by LC-RAM-MS analysis in presence of anti-CYP2D6 monoclonal antibody; type: ADME; summary of the method: as §1
Liver microsome [21] = assay: Drug metabolism in human liver microsomes assessed as CF2246 metabolite formation at 10 uM […] by LC-RAM-MS analysis in presence of anti-CYP2B6 monoclonal antibody; type: ADME; summary of the method: as §1
Liver microsome [22] = assay: Drug metabolism in human liver microsomes assessed as CF3785 metabolite formation at 10 uM […] by LC-RAM-MS analysis in presence of anti-CYP2D6 monoclonal antibody; type: ADME; summary of the method: as §1
CYP3A4 = CYP3A4 (Homo sapiens, UniProt P08684); assay: Drug metabolism assessed as unchanged drug level in baculovirus-infected Sf9 cell microsomes expressing human recombinant CYP3A4 at 10 uM after 30 mins by LC-RAM-MS analysis; type: ADME; settings: read-out: Drug metabolism
Sequence of CYP3A4 (P08684 whole entry): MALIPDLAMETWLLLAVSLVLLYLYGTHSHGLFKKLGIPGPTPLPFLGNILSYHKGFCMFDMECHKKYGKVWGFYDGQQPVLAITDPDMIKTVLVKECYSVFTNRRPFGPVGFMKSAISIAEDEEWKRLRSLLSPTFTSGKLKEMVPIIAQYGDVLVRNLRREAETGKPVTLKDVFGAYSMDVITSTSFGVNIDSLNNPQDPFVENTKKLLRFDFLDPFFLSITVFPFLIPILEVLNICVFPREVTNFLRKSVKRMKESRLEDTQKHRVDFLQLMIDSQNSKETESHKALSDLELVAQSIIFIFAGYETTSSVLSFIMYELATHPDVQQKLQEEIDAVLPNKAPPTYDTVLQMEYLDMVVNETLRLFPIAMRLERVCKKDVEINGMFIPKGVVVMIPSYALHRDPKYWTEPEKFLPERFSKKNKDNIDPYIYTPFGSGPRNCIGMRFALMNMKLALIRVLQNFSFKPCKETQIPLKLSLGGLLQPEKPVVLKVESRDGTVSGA
Summary of the method: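 Microsomes from baculovirus-infected Sf9 cells expressing recombinant human CYP3A4 with CYP450 reductase (50 pmol/mL) incubated in duplicate with 10 µM [14C]BIIB021 (0.5 µCi/mL) in 100 mM potassium phosphate pH 7.4. Reaction started with 1 mM NADPH (final), run 30 min at 37°C with gentle shaking, stopped with ice-cold acetonitrile containing 0.1% formic acid, centrifuged, and supernatant analysed by LC-MS.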

[23] = Drug metabolism in human liver cytosol assessed as CF2483 metabolite formation at 10 uM after 30 mins by LC-RAM-MS analysis in presence of aldehyde oxidase inhibitor menadione; type: ADME; settings: 0.5 h; summary of the method: as §2
[24] = Drug metabolism in human liver cytosol assessed as CF2483 metabolite formation at 10 uM after 30 mins by LC-RAM-MS analysis in presence of aldehyde oxidase inhibitor raloxifene; type: ADME; settings: 0.5 h; summary of the method: as §2
[25] = Drug level in human liver cytosol treated with [14C]BIIB021 at 10 uM after 30 mins by LC-RAM-MS analysis in presence of xanthine oxidase inhibitor allopurinol; type: ADME, tissue-based; settings: 0.5 h; summary of the method: as §2
[26] = Drug level in human liver cytosol treated with [14C]BIIB021 at 10 uM after 30 mins by LC-RAM-MS analysis; type: ADME, tissue-based; settings: 0.5 h; summary of the method: as §2

For `COc1c(CO)cnc(Cn2cnc3c(Cl)nc(N)nc32)c1C`, the Drug metabolism (Liver microsome [1]) was “metabolite_detected”, the Drug metabolism (Liver microsome [2]) was “metabolite_detected” and the Drug metabolism (Liver microsome [3]) was “metabolite_detected”. For the same compound, the Drug metabolism (Liver microsome [4]) was “metabolite_detected” and the Drug metabolism (Liver microsome [5]) was “metabolite_detected”.

In the case of `Cc1cnc(Cn2cnc3c(Cl)nc(N)nc32)c(C)c1O`, the Drug metabolism (Liver microsome [1]) is reported as “metabolite_detected”, the Drug metabolism (Liver microsome [6]) is reported as “metabolite_detected” and the Drug metabolism (Liver microsome [2]) is reported as “metabolite_detected”. The Drug metabolism (Liver microsome [7]) was “metabolite_detected”, the Drug metabolism (Liver microsome [3]) was “metabolite_detected” and the Drug metabolism (Liver microsome [4]) was “metabolite_detected”. The Drug metabolism (Liver microsome [5]) was “metabolite_detected”.

With `COc1c(C)cnc(Cn2[14cH]nc3c(Cl)nc(N)nc32)c1C` the Drug metabolism (Liver microsome [8]) was “metabolite_detected”, the Drug metabolism [9] was “metabolite_detected” and the Drug metabolism (Liver microsome [10]) was “metabolite_detected”. The Drug metabolism (Liver microsome [11]) was “metabolite_detected”, the Drug metabolism [12] was “metabolite_not_detected” and the Drug metabolism (Liver microsome [13]) was “metabolite_detected”. For the same compound, the Drug metabolism (Liver microsome [14]) was “metabolite_detected”, the Drug metabolism [15] was “metabolite_detected” and the Drug metabolism (Liver microsome [16]) was “metabolite_detected”. For the same compound, the Drug metabolism (Liver microsome [17]) was “metabolite_detected”, the Drug metabolism (Liver microsome [18]) was “metabolite_detected” and the Drug metabolism (Liver microsome [19]) was “metabolite_detected”. For the same compound, the Drug metabolism (Liver microsome [20]) was “metabolite_detected”, the Drug metabolism (Liver microsome [21]) was “metabolite_detected” and the Drug metabolism (Liver microsome [22]) was “metabolite_detected”. For the same compound, the remaining at 0.5 h, 10 µM (CYP3A4) was 70%, the Drug metabolism [23] was “metabolite_not_detected” and the Drug metabolism [24] was “metabolite_not_detected”.

With `COc1c(C)cnc(Cn2c(O)nc3c(Cl)nc(N)nc32)c1C` the Drug metabolism [25] was “metabolite_detected” and the Drug metabolism [26] was “metabolite_detected”.
